The source made the active and inactive calls. No cut-off for these calls is given here.

Twelve compounds from ChEMBL document CHEMBL1157649, “Cytotoxic 2-benzylidene-6-(nitrobenzylidene)cyclohexanones which display substantially greater toxicity for neoplasms than non-malignant cells” (Bioorg Med Chem, 2010) can be followed below.

Data set [1] can be described thus: Cytotoxicity against human HGF cells after 24 hrs. To be noted: for CC50: hgf, 24 h; for CC50 at 24 h: HGF cells. The data set is classed as cell-based. The method, boiled down:
(§1)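 Cells (HGF gingival fibroblasts, HPC pulp cells, HPLF periodontal ligament fibroblasts, HSC-2 and HSC-4 squamous carcinoma, HL-60 promyelocytic leukemia) were exposed to graded concentrations for 24 h, up to a maximum of 400 μM. CC50 is the concentration reducing viable cell number by 50%, taken from dose–response curves. Values are from duplicate determinations differing by less than 5%.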

Data set [2] can be described thus: Cytotoxicity against human HPC cells after 24 hrs. Type of data set: cell-based. As to conditions: for CC50: hpc, 24 h; for CC50 at 24 h: HPC cells. The method, boiled down: as §1
The nature of data set [3]: Cytotoxicity against human HPLF cells after 24 hrs. Type of data set: cell-based. As to conditions: for CC50: hplf, 24 h; for CC50 at 24 h: HPLF cells. The method, boiled down:
as §1

Data set [4] has as its system HSC-2. Kind of data set: Cytotoxicity against human HSC2 cells after 24 hrs. Type of data set: functional. To be noted: HSC-2, 24 h. The method, boiled down:
as §1

The subject of data set [5] is HSC-2. Kind of data set: Selectivity index, ratio of CC50 for human normal cells to CC50 for human HSC2 cells. Type of data set: functional. The gist of the method: (§2)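 The index is the average CC50 toward the three normal cell types (HGF, HPC, HPLF) divided by the CC50 toward the indicated malignant line.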
The test system of data set [6] is HSC-4. As to the kind of experiment: Cytotoxicity against human HSC4 cells after 24 hrs. The data set is classed as functional. As to conditions: HSC-4, 24 h. The method, boiled down:
as §1

Data set [7] relates to HSC-4. As to the kind of experiment: Selectivity index, ratio of CC50 for human normal cells to CC50 for human HSC4 cells. Type of data set: functional. The gist of the method: as §2
Data set [8] relates to HL-60. As to the kind of experiment: Cytotoxicity against human HL60 cells after 24 hrs. The data set is classed as functional. To be noted: HL-60, 24 h. The gist of the method:
as §1

Data set [9] relates to HL-60. Kind of data set: Selectivity index, ratio of CC50 for human normal cells to CC50 for human HL60 cells. The data set is classed as functional. The method, boiled down: as §2
In data set [10] the test system is Mus musculus. Kind of data set: Toxicity in mouse assessed as induction of mortality at 30 to 300 mg/kg, ip. Type of data set: organism-based. On the set-up: dose 30-300 mg/kg, route intraperitoneal. As to conditions: in vivo.
Data set [11] relates to Mus musculus. Kind of data set: Neurotoxicity in mouse assessed at 30 to 300 mg/kg, ip after 0.5 hrs. The data set is classed as toxicity, organism-based. On the set-up: dose 30-300 mg/kg, route intraperitoneal. As to conditions: in vivo. The method, boiled down: (§3)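 Mice received 30, 100 or 300 mg/kg intraperitoneally and were examined at 0.5 and 4 h for mortality and neurological deficit, following NINDS screening protocols. Results were recorded as the number of mice showing a deficit over the number treated per dose.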

Data set [12] deals with Mus musculus. As to the kind of experiment: Neurotoxicity in mouse assessed at 30 to 300 mg/kg, ip after 4 hrs. The data set is classed as toxicity, organism-based. On the set-up: dose 30-300 mg/kg, route intraperitoneal. As to conditions: in vivo. The method, boiled down: as §3
Data set [13] in a line: Partition coefficient, log P of the compound. Type of data set: physicochemical. As to conditions: octanol/water.
For data set [14], the species on record is Mus musculus. As to the kind of experiment: Toxicity in mouse. The data set is classed as organism-based. To be noted: in vivo. The method, boiled down:
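Neurotoxicity was recorded as the number of affected mice per number treated at each dose. Testing was run under National Institute of Neurological Disorders and Stroke screening protocols.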

In data set [15] the test system is HL-60. As to the kind of experiment: Induction of internucleosomal DNA fragmentation in human HL60 cells after 6 hrs. The data set is classed as functional, cell-based. The gist of the method: (§4)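 HL-60 and HSC-2 cells were incubated with compound for 6 h. Internucleosomal DNA fragmentation was then examined against a DNA molecular-weight marker.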
For data set [16], the system named is HSC-2. As to the kind of experiment: Induction of internucleosomal DNA fragmentation in human HSC2 cells after 6 hrs. Type of data set: functional, cell-based. The method, boiled down: as §4
Data set [17] deals with HL-60. As to the kind of experiment: Induction of apoptosis in human HL60 cells assessed as caspase-3 activation. Type of data set: functional, cell-based. The method, boiled down:
(§5)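 HL-60 and HSC-2 cells were incubated with compound for 5 h, then caspase-3 activation was measured. The positive control was UV irradiation (6 J/m²/min for 1 min) followed by 3 h incubation. Bars show mean ± SD, n = 3.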

For data set [18], the system named is HSC-2. As to the kind of experiment: Induction of apoptosis in human HSC2 cells assessed as caspase-3 activation. Type of data set: functional, cell-based. The gist of the method: as §5

For `COc1ccc(/C=C2\CCC/C(=C\c3ccc([N+](=O)[O-])cc3)C2=O)c(OC)c1OC`, the CC50 (in data set [1]; in data set [2]; in data set [3]; in the data set with HSC-2 [4]; in the data set on HSC-4 [6]; in the data set with HL-60 [8]) was above 400 µM in each case. Moreover, the “Selectivity Index” value with HSC-2 [5], with HSC-4 [7] and in the data set with HL-60 [9] was 1 in each case. Moreover, the Activity result with Mus musculus [10], in the data set on Mus musculus [11] and in the data set on Mus musculus [12] was “Non-toxic” throughout.

As for `COc1cc(/C=C2\CCC/C(=C\c3ccccc3[N+](=O)[O-])C2=O)cc(OC)c1OC`, the half-maximal cytotoxic concentration (CC50) in data set [1] was 44 µM; in data set [2] it was 35 µM; in [3], 79 µM; in the data set on HSC-2 [4], 5.9 µM; in the data set on HSC-4 [6], 6.5 µM; with HL-60 [8], 3 µM. Moreover, the “Selectivity Index” value in the data set on HSC-2 [5] was 9; with HSC-4 [7], 8.2; in the data set on HL-60 [9], 18. This compound registered a log partition coefficient (logP) in data set [13] of 4.33. In addition, the Activity result with Mus musculus [10], in the data set on Mus musculus [11] and with Mus musculus [12] was “Non-toxic” throughout.

Regarding `Cc1ccc(/C=C2\CCC/C(=C\c3cccc([N+](=O)[O-])c3)C2=O)cc1`, the CC50 is above 400 µM in data set [1]; 192 µM in [2]; above 400 µM in data set [3]; 17 µM in the data set with HSC-2 [4]; 45 µM in the data set with HSC-4 [6]; 38 µM in the data set on HL-60 [8]. The entries for the “Selectivity Index” value in the data set with HSC-2 [5], in the data set with HSC-4 [7] and with HL-60 [9] were above 20, above 7.4 and above 8.7, respectively. The logP in data set [13] is 5.35. Further, the Activity result in the data set with Mus musculus [10], with Mus musculus [11] and in the data set with Mus musculus [12] was “Non-toxic” in each case.

Regarding `COc1cc(/C=C2\CCC/C(=C\c3cccc([N+](=O)[O-])c3)C2=O)cc(OC)c1OC`, the CC50 in data set [1] was 336 µM; in [2], above 400 µM; in [3], above 400 µM; in the data set with HSC-2 [4], 73 µM; in the data set with HSC-4 [6] it was 92 µM; in the data set with HL-60 [8], 59 µM. Moreover, the “Selectivity Index” value with HSC-2 [5] is above 5.2; in the data set on HSC-4 [7], above 4.1; in the data set with HL-60 [9], above 6.4. In data set [13], this compound yielded a logP of 4.53. In addition, the Activity result in the data set with Mus musculus [10], in the data set on Mus musculus [11] and in the data set with Mus musculus [12] was “Non-toxic” in each case.

For the compound `N[C@@H](Cc1ccc(N(CCCl)CCCl)cc1)C(=O)O`, the Activity in the data set listed under Mus musculus [14] turned out to be 4 mg/kg.

For `O=C1/C(=C/c2ccccc2)CCC/C1=C\c1ccc([N+](=O)[O-])cc1`, the cytotoxic concentration (CC50) in [1] came out at 371 µM; in [2], 123 µM; in data set [3], 282 µM; with HSC-2 [4], 4.9 µM; in the data set with HSC-4 [6], 9.2 µM; in the data set on HL-60 [8], 20 µM. Further, the results for the “Selectivity Index” value in the data set on HSC-2 [5], with HSC-4 [7] and with HL-60 [9] were 53, 28 and 13, respectively. The logP in data set [13] stood at 4.93. The Activity entry in the data set with Mus musculus [10], with Mus musculus [11] and in the data set on Mus musculus [12] was “Non-toxic” in each case.

Turning to `COc1ccc(/C=C2\CCC/C(=C\c3ccc([N+](=O)[O-])cc3)C2=O)cc1`, the 50% cytotoxic concentration (CC50) at 24 h in data set [1], in data set [2] and in data set [3] was above 400 µM throughout. For the same compound, the 50% cytotoxic concentration (CC50) in the data set with HSC-2 [4], in the data set with HSC-4 [6] and in the data set on HL-60 [8] was above 400 µM throughout. Also, the “Selectivity Index” value in the data set on HSC-2 [5], in the data set on HSC-4 [7] and with HL-60 [9] was 1 throughout. In data set [13], this compound returned a logP of 4.98. The Activity entry in the data set on Mus musculus [10], in the data set on Mus musculus [11] and in the data set on Mus musculus [12] was “Non-toxic” in each case.

With `COc1ccc(/C=C2\CCC/C(=C\c3ccccc3[N+](=O)[O-])C2=O)cc1`, the CC50 is above 400 µM in data set [1]; above 400 µM in data set [2]; 386 µM in data set [3]; 11 µM with HSC-2 [4]; 24 µM in the data set with HSC-4 [6]; 26 µM with HL-60 [8]. This compound came in with a log partition coefficient (logP) in data set [13] of 4.76. The Activity entry in the data set on Mus musculus [10], in the data set with Mus musculus [11] and with Mus musculus [12] was “Non-toxic” in each case.

Regarding `O=C1/C(=C/c2ccc(Cl)cc2)CCC/C1=C\c1ccc([N+](=O)[O-])cc1`, the CC50 at 24 h in data set [1] stood at 191 µM; in data set [2] it was 345 µM; in data set [3] it was 332 µM. The CC50 with HSC-2 [4] was 1.5 µM; in the data set on HSC-4 [6], 2.7 µM; in the data set on HL-60 [8], 4.1 µM. Also, the “Selectivity Index” value in the data set with HSC-2 [5] came to 193; in the data set with HSC-4 [7], 107; in the data set on HL-60 [9], 71. For the same compound, in data set [13], the lipophilicity (logP) was 5.6. In addition, the Activity result with Mus musculus [10], in the data set with Mus musculus [11] and with Mus musculus [12] was “Non-toxic” throughout.

Take `COc1cc(OC)c(/C=C2\CCC/C(=C\c3ccc([N+](=O)[O-])cc3)C2=O)c(OC)c1`: the CC50 in data set [1] was above 400 µM; in [2], above 400 µM; in data set [3] it was above 400 µM; with HSC-2 [4], above 400 µM; in the data set on HSC-4 [6], above 400 µM; with HL-60 [8], 11 µM. The results for the “Selectivity Index” value in the data set on HSC-2 [5], with HSC-4 [7] and with HL-60 [9] were 1, 1 and above 36, respectively. The Activity result in the data set on Mus musculus [10], in the data set with Mus musculus [11] and in the data set on Mus musculus [12] was “Non-toxic” in each case.

Turning to `O=C1/C(=C/c2ccccc2)CCC/C1=C\c1ccccc1[N+](=O)[O-]`, the CC50 in data set [1] was 93 µM; in [2] it was 16 µM; in [3], 26 µM; in the data set on HSC-2 [4], 3.8 µM; in the data set on HSC-4 [6], 3.2 µM; with HL-60 [8], 3.7 µM. Moreover, the “Selectivity Index” value in the data set on HSC-2 [5] is on record as 12; in the data set with HSC-4 [7], 14; with HL-60 [9], 12. The same compound gave a logP in [13] of 4.7. For the same compound, the Activity entry in the data set on Mus musculus [10], in the data set on Mus musculus [11] and in the data set on Mus musculus [12] was “Non-toxic” in each case.

`O=C1/C(=C/c2ccc(Cl)cc2)CCC/C1=C\c1ccccc1[N+](=O)[O-]`: the 50% cytotoxic concentration (CC50) is above 400 µM in data set [1]; 400 µM in [2]; above 400 µM in data set [3]; 3.7 µM in the data set with HSC-2 [4]; 6.1 µM with HSC-4 [6]; 7.6 µM with HL-60 [8]. For the same compound, the “Selectivity Index” value in the data set on HSC-2 [5] is recorded as above 108; in the data set with HSC-4 [7] it was above 66; in the data set on HL-60 [9], above 53. The compound also returned a lipophilicity (logP) in data set [13] of 5.38. Moreover, the result in the data set on HL-60 [15] and in the data set with HL-60 [17] was Active. Besides, the outcome with HSC-2 [16] and in the data set with HSC-2 [18] was inactive. Further, the Activity result in the data set with Mus musculus [10] is “Non-toxic”.
